Results taken from ChEMBL document CHEMBL3098020, “Synthesis and biological evaluation of novel 2-amino-3-aroyl-4-neopentyl-5-substituted thiophene derivatives as allosteric enhancers of the A₁ adenosine receptor” (Bioorg Med Chem, 2014).

Tests used:
[1] = target: T1, Adenosine receptor A1 (Homo sapiens) (UniProt P30542); experiment: (§1) Allosteric enhancement of human adenosine A1 receptor expressed in CHO cells assessed as inhibition of forskolin-stimulated cAMP production at 10 uM preincubated for 10 mins followed by forskolin challenge measured after 5 mins by scintillation counting analysis relative to control; assay type: functional, cell-based
T1 sequence (whole entry): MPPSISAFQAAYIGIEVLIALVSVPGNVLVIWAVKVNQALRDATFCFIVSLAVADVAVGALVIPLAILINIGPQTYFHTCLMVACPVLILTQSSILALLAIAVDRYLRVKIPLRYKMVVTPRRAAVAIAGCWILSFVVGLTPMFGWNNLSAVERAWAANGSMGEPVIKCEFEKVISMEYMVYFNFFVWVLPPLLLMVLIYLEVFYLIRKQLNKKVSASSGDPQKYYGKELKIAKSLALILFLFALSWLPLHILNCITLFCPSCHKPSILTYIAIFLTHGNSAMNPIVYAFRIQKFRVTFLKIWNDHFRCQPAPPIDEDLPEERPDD
How it was run: (§2)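 hA1-CHO cells (10⁶ cells/mL) in phosphate buffer with adenosine deaminase 1.0 IU/mL and Ro 20-1724 0.5 mM, preincubated 10 min at 37 °C. Compound added for 10 min, alone or at 100 nM with CCPA 1 pM. Forskolin 1 µM added for 5 min, stopped with cold 6% TCA. cAMP measured by [³H]-cAMP competition protein-binding assay; percent inhibition versus control; three experiments.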

[2] = target: Adenosine receptor A2a (Homo sapiens) (UniProt P29274); experiment: Displacement of [3H]-ZM241385 from human adenosine A2A receptor expressed in CHO cell membranes at 10 uM by scintillation counting analysis relative to control
Adenosine receptor A2a (Homo sapiens), sequence (P29274 whole entry): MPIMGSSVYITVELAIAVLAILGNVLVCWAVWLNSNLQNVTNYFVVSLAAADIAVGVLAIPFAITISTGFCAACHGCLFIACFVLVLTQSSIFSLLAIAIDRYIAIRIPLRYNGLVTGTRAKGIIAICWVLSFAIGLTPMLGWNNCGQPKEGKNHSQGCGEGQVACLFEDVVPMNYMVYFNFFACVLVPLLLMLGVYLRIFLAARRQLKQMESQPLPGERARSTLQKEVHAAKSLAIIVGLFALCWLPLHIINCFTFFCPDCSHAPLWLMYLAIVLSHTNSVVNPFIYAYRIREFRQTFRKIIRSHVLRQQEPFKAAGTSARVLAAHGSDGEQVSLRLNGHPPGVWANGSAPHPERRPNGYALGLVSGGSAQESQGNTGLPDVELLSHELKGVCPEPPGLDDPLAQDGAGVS
How it was run: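 A2A-expressing CHO membranes, pretreated with adenosine deaminase, in 50 mM Tris-HCl, 10 mM MgCl₂ pH 7.4 with 1 nM [³H]ZM 241385. Incubated 60 min at 4 °C. Compound 10 µM in 1% DMSO final. Filtration and scintillation counting; percent inhibition of specific binding.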

[3] = target: T1, Adenosine receptor A1 (Homo sapiens); experiment: as §1, with “100 nM” for “10 uM”, “analysis in presence of CCPA” for “analysis”; assay type: functional, cell-based; how it was run: as §2
[4] = target: T1, Adenosine receptor A1 (Homo sapiens); experiment: Potentiation of CCPA-induced displacement of [3H]-DPCPX from human adenosine A1 receptor expressed in CHO cell membranes at 10 uM after 90 mins relative to CCPA-treated control
How it was run: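 CCPA (0.01 nM–1 µM) competition against [³H]DPCPX in hA1-CHO membranes, with or without compound at 10 µM. Nonspecific binding defined with 1 µM DPCPX. Ki calculated from IC50 by the Cheng-Prusoff equation; CCPA Ki shift given as fold change; three experiments.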

[5] = target: T2, Adenosine receptor A3 (Homo sapiens) (UniProt P0DMS8); experiment: Displacement of [3H]-MRE-3008-F20 from human adenosine A3 receptor expressed in CHO cell membranes at 10 uM by scintillation counting analysis relative to control
T2 sequence (whole entry): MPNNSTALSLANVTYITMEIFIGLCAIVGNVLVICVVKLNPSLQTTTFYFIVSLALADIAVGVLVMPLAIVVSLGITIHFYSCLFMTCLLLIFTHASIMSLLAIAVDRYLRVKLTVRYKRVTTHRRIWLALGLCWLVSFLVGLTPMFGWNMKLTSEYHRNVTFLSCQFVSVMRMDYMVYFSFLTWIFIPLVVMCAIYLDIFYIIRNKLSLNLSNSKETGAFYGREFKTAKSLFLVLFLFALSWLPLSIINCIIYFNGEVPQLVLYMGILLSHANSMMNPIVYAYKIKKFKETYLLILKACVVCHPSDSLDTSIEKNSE
How it was run: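 A3-expressing CHO membranes in 50 mM Tris-HCl, 10 mM MgCl₂, 1 mM EDTA pH 7.4 with 2 nM [³H]MRE-3008-F20. Incubated 120 min at 4 °C. Compound 10 µM in 1% DMSO final. Filtration and scintillation counting; percent inhibition of specific binding.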

[6] = target: T1, Adenosine receptor A1 (Homo sapiens); experiment: Displacement of [3H]-DPCPX from human adenosine A1 receptor expressed in CHO cell membranes at 10 uM by scintillation counting analysis relative to control
How it was run: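 hA1-CHO membranes, pretreated with adenosine deaminase, in 50 mM Tris-HCl pH 7.4 with 1 nM [³H]DPCPX. Incubated 120 min at 25 °C. Compound 10 µM added from 100-fold DMSO stock, 1% DMSO final. Bound ligand collected on glass-fibre filters and counted by scintillation; percent inhibition of specific binding.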

[7] = target: T1, Adenosine receptor A1 (Homo sapiens); experiment: Potentiation of [3H]CCPA binding to human adenosine A1 receptor expressed in CHO cell membranes at 10 uM after 90 mins relative to [3H]CCPA-treated control

Compound: Cc1cccc(-c2sc(N)c(C(=O)c3ccc(Cl)cc3)c2CC(C)(C)C)c1
- inhibition [1]: 47%
- inhibition [2]: 1%
- inhibition [3]: 51%
- fold change (FC) [4]: 4.1
- inhibition [5]: 1%
- inhibition [6]: 1%
- fold change (FC) [7]: 4.7

Compound: Cc1c(-c2ccccc2)sc(N)c1C(=O)c1ccc(Cl)cc1
- inhibition [1]: 18%
- inhibition [2]: 8%
- inhibition [3]: 20%
- fold change (FC) [4]: 1.5
- inhibition [5]: 1%
- inhibition [6]: 1%
- fold change (FC) [7]: 1.5

Compound: CC(C)(C)Cc1c(-c2ccncc2)sc(N)c1C(=O)c1ccc(Cl)cc1
- inhibition [1]: 42%
- inhibition [2]: 1%
- inhibition [3]: 46%
- fold change (FC) [4]: 2.8
- inhibition [5]: 6%
- inhibition [6]: 1%
- fold change (FC) [7]: 4

Compound: CC(C)(C)Cc1c(-c2ccc(Cl)cc2)sc(N)c1C(=O)c1ccc(Cl)cc1
- inhibition [1]: 57%
- inhibition [2]: 1%
- inhibition [3]: 58%
- fold change (FC) [4]: 4
- inhibition [5]: 1%
- inhibition [6]: 1%
- fold change (FC) [7]: 5.8

Compound: Cc1ccc(-c2sc(N)c(C(=O)c3ccc(Cl)cc3)c2CC(C)(C)C)cc1
- inhibition [1]: 57%
- inhibition [2]: 1%
- inhibition [3]: 58%
- fold change (FC) [4]: 6
- inhibition [5]: 1%
- inhibition [6]: 1%
- fold change (FC) [7]: 6.4

Compound: CC(C)(C)Cc1c(Br)sc(N)c1C(=O)c1ccc(Cl)cc1
- inhibition [1]: 48%
- inhibition [2]: 2%
- inhibition [3]: 50%
- fold change (FC) [4]: 4.5
- inhibition [5]: 1%
- inhibition [6]: 1%
- fold change (FC) [7]: 6.8

Compound: Cc1ccccc1-c1sc(N)c(C(=O)c2ccc(Cl)cc2)c1CC(C)(C)C
- inhibition [1]: 47%
- inhibition [2]: 1%
- inhibition [3]: 49%
- fold change (FC) [4]: 2.7
- inhibition [5]: 1%
- inhibition [6]: 1%
- fold change (FC) [7]: 4.1

Compound: COc1ccccc1-c1sc(N)c(C(=O)c2ccc(Cl)cc2)c1CC(C)(C)C
- inhibition [1]: 27%
- inhibition [2]: 1%
- inhibition [3]: 29%
- fold change (FC) [4]: 1.9
- inhibition [5]: 1%
- inhibition [6]: 1%
- fold change (FC) [7]: 2.5

Compound: CC(C)(C)Cc1c(-c2cc(F)ccc2F)sc(N)c1C(=O)c1ccc(Cl)cc1
- inhibition [1]: 46%
- inhibition [2]: 1%
- inhibition [3]: 45%
- fold change (FC) [4]: 3.4
- inhibition [5]: 1%
- inhibition [6]: 3%
- fold change (FC) [7]: 5.3

Compound: CC(C)(C)Cc1c(Br)sc(N)c1C(=O)c1cccc(C(F)(F)F)c1
- inhibition [1]: 49%
- inhibition [2]: 1%
- inhibition [3]: 50%
- fold change (FC) [4]: 3
- inhibition [5]: 4%
- inhibition [6]: 1%
- fold change (FC) [7]: 4.4

Compound: CC(C)(C)Cc1c(-c2c(F)cccc2F)sc(N)c1C(=O)c1ccc(Cl)cc1
- inhibition [1]: 45%
- inhibition [2]: 2%
- inhibition [3]: 46%
- fold change (FC) [4]: 2.4
- inhibition [5]: 1%
- inhibition [6]: 1%
- fold change (FC) [7]: 4.2

Compound: CC(C)(C)Cc1c(-c2ccccc2)sc(N)c1C(=O)c1cccc(Cl)c1
- inhibition [1]: 59%
- inhibition [2]: 4%
- inhibition [3]: 57%
- fold change (FC) [4]: 3.1
- inhibition [5]: 5%
- inhibition [6]: 2%
- fold change (FC) [7]: 6.3

Compound: CC(C)(C)Cc1c(-c2ccccc2)sc(N)c1C(=O)c1ccc(Cl)c(Cl)c1
- inhibition [1]: 56%
- inhibition [2]: 1%
- inhibition [3]: 57%
- fold change (FC) [4]: 4.8
- inhibition [5]: 6%
- inhibition [6]: 1%
- fold change (FC) [7]: 5.9

Compound: CC(C)(C)Cc1c(-c2ccccc2)sc(N)c1C(=O)c1ccc(Cl)cc1Cl
- inhibition [1]: 52%
- inhibition [2]: 1%
- inhibition [3]: 55%
- fold change (FC) [4]: 4.4
- inhibition [5]: 1%
- inhibition [6]: 1%
- fold change (FC) [7]: 6.8

Compound: COCCOc1ccc(-c2sc(N)c(C(=O)c3ccc(Cl)cc3)c2CC(C)(C)C)cc1
- inhibition [1]: 53%
- inhibition [2]: 1%
- inhibition [3]: 55%
- fold change (FC) [4]: 3.3
- inhibition [5]: 1%
- inhibition [6]: 1%
- fold change (FC) [7]: 5.5

Compound: CC(C)(C)Cc1c(-c2ccccc2)sc(N)c1C(=O)c1ccccc1Cl
- inhibition [1]: 38%
- inhibition [2]: 1%
- inhibition [3]: 41%
- fold change (FC) [4]: 3.9
- inhibition [5]: 1%
- inhibition [6]: 1%
- fold change (FC) [7]: 5.4

Compound: CC(C)c1ccc(-c2sc(N)c(C(=O)c3ccc(Cl)cc3)c2CC(C)(C)C)cc1
- inhibition [1]: 56%
- inhibition [2]: 1%
- inhibition [3]: 58%
- fold change (FC) [4]: 4.1
- inhibition [5]: 1%
- inhibition [6]: 1%
- fold change (FC) [7]: 5.6

Compound: Nc1sc(-c2ccccc2)c(-c2ccccc2)c1C(=O)c1ccc(Cl)cc1
- inhibition [1]: 24%
- inhibition [2]: 6%
- inhibition [3]: 26%
- fold change (FC) [4]: 1.7
- inhibition [5]: 1%
- inhibition [6]: 1%
- fold change (FC) [7]: 2.1

Compound: CC(C)(C)Cc1c(Br)sc(N)c1C(=O)c1cccc(Cl)c1
- inhibition [1]: 45%
- inhibition [2]: 1%
- inhibition [3]: 48%
- fold change (FC) [4]: 2.4
- inhibition [5]: 1%
- inhibition [6]: 1%
- fold change (FC) [7]: 3.6

Compound: CC(C)(C)Cc1c(Br)sc(N)c1C(=O)c1ccc(Cl)c(Cl)c1
- inhibition [1]: 42%
- inhibition [2]: 1%
- inhibition [3]: 40%
- fold change (FC) [4]: 4
- inhibition [5]: 1%
- inhibition [6]: 1%
- fold change (FC) [7]: 4.5

Compound: COc1ccc(-c2sc(N)c(C(=O)c3cccc(C(F)(F)F)c3)c2CC(C)(C)C)cc1
- inhibition [1]: 44%
- inhibition [2]: 1%
- inhibition [3]: 46%
- fold change (FC) [4]: 1.8
- inhibition [5]: 1%
- inhibition [6]: 2%
- fold change (FC) [7]: 4

Compound: CC(C)(C)Cc1c(-c2cccnc2)sc(N)c1C(=O)c1ccc(Cl)cc1
- inhibition [1]: 37%
- inhibition [2]: 1%
- inhibition [3]: 41%
- fold change (FC) [4]: 2.2
- inhibition [5]: 1%
- inhibition [6]: 1%
- fold change (FC) [7]: 3.7

Compound: CC(C)(C)Cc1csc(N)c1C(=O)c1cccc(C(F)(F)F)c1
- inhibition [1]: 28%
- inhibition [2]: 1%
- inhibition [3]: 30%
- fold change (FC) [4]: 1.7
- inhibition [5]: 1%
- inhibition [6]: 1%
- fold change (FC) [7]: 2.6

Compound: Cc1c(Br)sc(N)c1C(=O)c1ccc(Cl)cc1
- inhibition [1]: 21%
- inhibition [2]: 1%
- inhibition [3]: 25%
- fold change (FC) [4]: 1.9
- inhibition [5]: 1%
- inhibition [6]: 1%
- fold change (FC) [7]: 1.8

Compound: CC(C)(C)Cc1c(-c2ccc(F)cc2F)sc(N)c1C(=O)c1ccc(Cl)cc1
- inhibition [1]: 48%
- inhibition [2]: 1%
- inhibition [3]: 49%
- fold change (FC) [4]: 3.6
- inhibition [5]: 1%
- inhibition [6]: 1%
- fold change (FC) [7]: 5.3

Compound: CC(C)(C)Cc1c(-c2ccco2)sc(N)c1C(=O)c1ccc(Cl)cc1
- inhibition [1]: 49%
- inhibition [2]: 1%
- inhibition [3]: 47%
- fold change (FC) [4]: 3.5
- inhibition [5]: 1%
- inhibition [6]: 1%
- fold change (FC) [7]: 5.1

Compound: Cc1sc(N)c(C(=O)c2cccc(C(F)(F)F)c2)c1C
- inhibition [2]: 1%
- fold change (FC) [4]: 1.5
- inhibition [6]: 1%
- fold change (FC) [7]: 1.3
